Measured values: ChEMBL document CHEMBL1153746, “Mansouramycins A-D, cytotoxic isoquinolinequinones from a marine streptomycete” (J Nat Prod, 2009)

How the values were obtained:
Bacillus subtilis = experiment: Antibacterial activity against Bacillus subtilis at […] by agar diffusion test; type: functional
Escherichia coli = experiment: Antibacterial activity against Escherichia coli at […] by agar diffusion test; type: functional
Staphylococcus aureus = experiment: Antibacterial activity against Staphylococcus aureus at […] by agar diffusion test; type: functional
[1] = test system: Streptomyces viridochromogenes; experiment: Antibacterial activity against Streptomyces viridochromogenes at […] by agar diffusion test; type: functional
Candida albicans = experiment: Antifungal activity against Candida albicans at […] by agar diffusion test; type: functional
Rhizomucor miehei = experiment: Antifungal activity against Mucor miehei at […] by agar diffusion test; type: functional
Chlorella vulgaris = experiment: Antialgal activity against Chlorella vulgaris at […] by agar diffusion test; type: functional
Chlorella sorokiniana = experiment: Antialgal activity against Chlorella sorokiniana at […] by agar diffusion test; type: functional
Desmodesmus subspicatus = experiment: Antialgal activity against Scenedesmus subspicatus at […] by agar diffusion test; type: functional
[2] = Cytotoxicity against human 1218L cells after 4 days by propidium iodide assay; type: functional, cell-based; settings: 96 h
Outline: (§1)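 Monolayer cell proliferation assay across a panel of up to 36 human tumour lines covering 14 solid tumour types. Lines came either from patient tumours grown as subcutaneous xenografts in NMRI nu/nu mice or from culture collections (ATCC, NCI, DSMZ). Potency is given as IC50.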

[3] = Cytotoxicity against human BXF T24 cells after 4 days by propidium iodide assay; type: functional, cell-based; settings: T-24, 96 h; outline: as §1
[4] = Cytotoxicity against human 498NL cells after 4 days by propidium iodide assay; type: functional, cell-based; settings: 96 h; outline: as §1
SF-268 = experiment: Cytotoxicity against human SF268 cells after 4 days by propidium iodide assay; type: functional, cell-based; settings: SF-268, 96 h; outline: as §1
HCT-116 = experiment: Cytotoxicity against human HCT116 cells after 4 days by propidium iodide assay; type: functional, cell-based; settings: HCT-116, 96 h; outline: as §1
HT-29 = experiment: Cytotoxicity against human HT-29 cells after 4 days by propidium iodide assay; type: functional, cell-based; settings: HT-29, 96 h; outline: as §1
[5] = Cytotoxicity against human GXF251L cells after 4 days by propidium iodide assay; type: functional, cell-based; settings: GXF 251L, 96 h; outline: as §1
[6] = Cytotoxicity against human 536L cells after 4 days by propidium iodide assay; type: functional, cell-based; settings: 96 h; outline: as §1
[7] = Cytotoxicity against human 1121L cells after 4 days by propidium iodide assay; type: functional, cell-based; settings: 96 h; outline: as §1
[8] = Cytotoxicity against human 289L cells after 4 days by propidium iodide assay; type: functional, cell-based; settings: 96 h; outline: as §1
[9] = Cytotoxicity against human 526L cells after 4 days by propidium iodide assay; type: functional, cell-based; settings: 96 h; outline: as §1
[10] = Cytotoxicity against human LXFL 529L cells after 4 days by propidium iodide assay; type: functional, cell-based; settings: 96 h; outline: as §1
[11] = Cytotoxicity against human 629L cells after 4 days by propidium iodide assay; type: functional, cell-based; settings: 96 h; outline: as §1
NCI-H460 = experiment: Cytotoxicity against human H460 cells after 4 days by propidium iodide assay; type: functional, cell-based; settings: NCI-H460, 96 h; outline: as §1
[12] = Cytotoxicity against human MAXF 401NL cells after 4 days by propidium iodide assay; type: functional, cell-based; settings: 96 h; outline: as §1
MCF7 = experiment: Cytotoxicity against human MCF7 cells after 4 days by propidium iodide assay; type: functional, cell-based; settings: MCF7, 96 h; outline: as §1
[13] = Cytotoxicity against human 276L cells after 4 days by propidium iodide assay; type: functional, cell-based; settings: 96 h; outline: as §1
[14] = Cytotoxicity against human 394NL cells after 4 days by propidium iodide assay; type: functional, cell-based; settings: 96 h; outline: as §1
[15] = Cytotoxicity against human MEXF 462NL cells after 4 days by propidium iodide assay; type: functional, cell-based; settings: 96 h; outline: as §1
[16] = Cytotoxicity against human 514L cells after 4 days by propidium iodide assay; type: functional, cell-based; settings: 96 h; outline: as §1
[17] = Cytotoxicity against human 520L cells after 4 days by propidium iodide assay; type: functional, cell-based; settings: 96 h; outline: as §1
[18] = Cytotoxicity against human 1619L cells after 4 days by propidium iodide assay; type: functional, cell-based; settings: 96 h; outline: as §1
[19] = Cytotoxicity against human 899L cells after 4 days by propidium iodide assay; type: functional, cell-based; settings: 96 h; outline: as §1
OVCAR-3 = experiment: Cytotoxicity against human OVCAR-3 cells after 4 days by propidium iodide assay; type: functional, cell-based; settings: OVCAR-3, 96 h; outline: as §1
[20] = Cytotoxicity against human 1657L cells after 4 days by propidium iodide assay; type: functional, cell-based; settings: 96 h; outline: as §1
PANC-1 = experiment: Cytotoxicity against human PANC1 cells after 4 days by propidium iodide assay; type: functional, cell-based; settings: PANC-1, 96 h; outline: as §1
CWR22R = experiment: Cytotoxicity against human 22Rv1 cells after 4 days by propidium iodide assay; type: functional, cell-based; settings: 22Rv1, 96 h; outline: as §1
DU-145 = experiment: Cytotoxicity against human DU145 cells after 4 days by propidium iodide assay; type: functional, cell-based; settings: DU-145, 96 h; outline: as §1
LNCaP = experiment: Cytotoxicity against human LNCAP cells after 4 days by propidium iodide assay; type: functional, cell-based; settings: 96 h; outline: as §1
[21] = Cytotoxicity against human PC3M cells after 4 days by propidium iodide assay; type: functional, cell-based; settings: PC-3M, 96 h; outline: as §1
[22] = Cytotoxicity against human 1752L cells after 4 days by propidium iodide assay; type: functional, cell-based; settings: 96 h; outline: as §1
[23] = Cytotoxicity against human 1781L cells after 4 days by propidium iodide assay; type: functional, cell-based; settings: 96 h; outline: as §1
[24] = Cytotoxicity against human 393NL cells after 4 days by propidium iodide assay; type: functional, cell-based; settings: 96 h; outline: as §1
[25] = Cytotoxicity against human RXF 486L cells after 4 days by propidium iodide assay; type: functional, cell-based; settings: 96 h; outline: as §1
[26] = Cytotoxicity against human RXF 944L cells after 4 days by propidium iodide assay; type: functional, cell-based; settings: 96 h; outline: as §1
[27] = Cytotoxicity against human UXF 1138L cells after 4 days by propidium iodide assay; type: functional, cell-based; settings: 96 h; outline: as §1
[28] = in the assay text read “MTT assay” for “propidium iodide assay”

CNC1=CC(=O)c2c(cnc(C)c2C)C1=O [MANSOURAMYCIN A]
diameter of the inhibition zone (DIZ) (Bacillus subtilis): 10 mm
diameter of the inhibition zone (DIZ) (Escherichia coli): 10 mm
diameter of the inhibition zone (DIZ) (Staphylococcus aureus): 12 mm
diameter of the inhibition zone (DIZ) [1]: 0 mm
diameter of the inhibition zone (DIZ) (Candida albicans): 0 mm
diameter of the inhibition zone (DIZ) (Rhizomucor miehei): 0 mm
diameter of the inhibition zone (DIZ) (Chlorella vulgaris): 22 mm
diameter of the inhibition zone (DIZ) (Chlorella sorokiniana): 17 mm
diameter of the inhibition zone (DIZ) (Desmodesmus subspicatus): 25 mm
IC50 [2]: 28.2 µM
IC50 [3]: 12.6 µM
IC50 [4]: 14.4 µM
IC50 (SF-268): 14.4 µM
IC50 (HCT-116): 9.11 µM
IC50 (HT-29): 4.63 µM
IC50 [5]: 31.9 µM
IC50 [6]: 0.71 µM
IC50 [7]: 27.1 µM
IC50 [8]: 19.1 µM
IC50 [9]: 19 µM
IC50 [10]: 12.4 µM
IC50 [11]: 4.1 µM
IC50 (NCI-H460): 7.11 µM
IC50 [12]: 47.8 µM
IC50 (MCF7): 2.34 µM
IC50 [13]: 2.44 µM
IC50 [14]: 15.6 µM
IC50 [15]: 49.9 µM
IC50 [16]: 2.6 µM
IC50 [17, 28]: 5.45 µM
IC50 [18, 28]: 13.2 µM
IC50 [19, 28]: 34.9 µM
IC50 (OVCAR-3; [28]): 32.3 µM
IC50 [20, 28]: 26 µM
IC50 (PANC-1): 26.8 µM
IC50 (CWR22R): 21.7 µM
IC50 (DU-145): 1.25 µM
IC50 (LNCaP): 21.7 µM
IC50 [21]: 32.6 µM
IC50 [22]: 46.3 µM
IC50 [23]: 16.4 µM
IC50 [24]: 18.7 µM
IC50 [25]: 59.1 µM
IC50 [26]: 18.1 µM
IC50 [27, 28]: 18 µM

CNC1=CC(=O)c2cc(C(=O)OC)ncc2C1=O
IC50 [2]: 0.134 µM
IC50 [3]: 0.008 µM
IC50 [4]: 0.13 µM
IC50 (SF-268): 0.008 µM
IC50 (HCT-116): 0.114 µM
IC50 (HT-29): 0.146 µM
IC50 [5]: 0.167 µM
IC50 [6]: 0.146 µM
IC50 [7]: 0.15 µM
IC50 [8]: 0.13 µM
IC50 [9]: 0.11 µM
IC50 [10]: 0.089 µM
IC50 [11]: 0.016 µM
IC50 (NCI-H460): 0.134 µM
IC50 [12]: 0.195 µM
IC50 (MCF7): 0.012 µM
IC50 [13]: 0.008 µM
IC50 [14]: 0.106 µM
IC50 [15]: 0.179 µM
IC50 [16]: 0.012 µM
IC50 [17]: 0.012 µM
IC50 [18]: 0.045 µM
IC50 [19]: 0.134 µM
IC50 (OVCAR-3): 0.012 µM
IC50 [20]: 0.061 µM
IC50 (PANC-1): 0.549 µM
IC50 (CWR22R): 0.671 µM
IC50 (DU-145): 0.992 µM
IC50 (LNCaP): 1.43 µM
IC50 [21]: 0.215 µM
IC50 [22]: 0.13 µM
IC50 [23]: 0.114 µM
IC50 [24]: 0.122 µM
IC50 [25]: 1.65 µM
IC50 [26]: 0.02 µM
IC50 [27]: 0.012 µM
